The values that follow come from ChEMBL document CHEMBL4823260, “From High-Throughput Screening to Target Validation: Benzo[d]isothiazoles as Potent and Selective Agonists of Human Transient Receptor Potential Cation Channel Subfamily M Member 5 Possessing In Vivo Gastrointestinal Prokinetic Activity in Rodents” (J Med Chem, 2021).

Data set [1] deals with T1, Transient receptor potential cation channel subfamily M member 5 (Homo sapiens, UniProt Q9NZQ8).
T1 sequence (Q9NZQ8 whole entry): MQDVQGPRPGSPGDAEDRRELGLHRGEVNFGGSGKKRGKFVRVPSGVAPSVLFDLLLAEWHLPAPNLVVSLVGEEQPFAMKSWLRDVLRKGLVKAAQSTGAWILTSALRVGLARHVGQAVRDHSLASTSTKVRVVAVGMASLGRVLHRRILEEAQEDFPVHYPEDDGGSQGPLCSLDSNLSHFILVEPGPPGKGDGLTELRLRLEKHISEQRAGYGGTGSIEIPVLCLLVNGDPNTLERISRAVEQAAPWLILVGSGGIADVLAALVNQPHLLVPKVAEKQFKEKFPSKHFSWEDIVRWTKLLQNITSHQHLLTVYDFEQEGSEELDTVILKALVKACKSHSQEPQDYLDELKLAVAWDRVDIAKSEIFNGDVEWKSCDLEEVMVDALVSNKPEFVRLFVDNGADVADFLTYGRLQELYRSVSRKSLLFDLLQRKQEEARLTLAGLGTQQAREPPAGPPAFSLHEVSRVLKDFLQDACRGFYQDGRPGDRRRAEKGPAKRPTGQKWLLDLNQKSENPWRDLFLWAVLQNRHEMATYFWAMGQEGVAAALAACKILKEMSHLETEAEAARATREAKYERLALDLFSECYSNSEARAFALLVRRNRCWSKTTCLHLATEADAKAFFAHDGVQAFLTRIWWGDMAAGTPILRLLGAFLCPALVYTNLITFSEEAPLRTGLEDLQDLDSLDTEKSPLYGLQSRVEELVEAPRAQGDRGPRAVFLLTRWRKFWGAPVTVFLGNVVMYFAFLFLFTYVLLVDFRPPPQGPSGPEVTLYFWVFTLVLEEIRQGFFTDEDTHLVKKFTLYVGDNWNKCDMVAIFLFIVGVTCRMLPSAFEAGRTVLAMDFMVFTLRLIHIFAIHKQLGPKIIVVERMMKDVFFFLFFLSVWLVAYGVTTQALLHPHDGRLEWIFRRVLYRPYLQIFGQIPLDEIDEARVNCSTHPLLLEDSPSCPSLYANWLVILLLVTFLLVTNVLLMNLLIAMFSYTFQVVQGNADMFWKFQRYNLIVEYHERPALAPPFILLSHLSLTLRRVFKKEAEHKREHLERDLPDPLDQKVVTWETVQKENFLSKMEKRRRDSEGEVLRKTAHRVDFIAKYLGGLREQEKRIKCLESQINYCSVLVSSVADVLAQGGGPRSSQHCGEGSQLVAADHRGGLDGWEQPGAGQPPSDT
As to the kind of experiment: Agonist activity at human TRPM5 expressed in CHO-K1 cells maintained at 80 mV final holding potential by syncroPatch assay. It counts as cell-based. Put shortly:
(§1)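 SyncroPatch 384 whole-cell recording at rt on CHO-K1 cells stably expressing human or mouse TRPM5. Intracellular solution had 2 mM Na-ATP and 5 μM free Ca2+. Cumulative doses 0.03–31.6 μM in 0.5% DMSO, 150 s each after 180 s vehicle. Current measured at the end of the +80 mV step, normalized to vehicle; pEC50 is the mean of ≥2 independent experiments.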

In data set [2] the target is T1, Transient receptor potential cation channel subfamily M member 5. Nature of the data set: Agonist activity at human TRPM5 expressed in CHO-K1 cells maintained at 80 mV final holding potential by QPatch HTX assay. It counts as cell-based. Put shortly:
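Whole-cell QPatch HTX recording at rt on CHO-K1 cells with stable hTRPM5. Pipette solution HEDTA-buffered to 1 μM free Ca2+, pH 7.2. Cells held at 0 mV; 0.1 Hz protocol with steps to −80/+80 mV and a ramp. Current taken at the end of the first +80 mV step, no leak subtraction. Increase expressed relative to vehicle current (100%).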
(Patch clamp records ionic current or voltage across a cell membrane.)

Data set [3] can be described thus: Intrinsic clearance in mouse liver microsomes assessed per mg protein incubated up to 30 mins in presence of NADPH by LC-MS/MS analysis. To be noted: […]. It counts as ADME, Microsome. Background: Liver microsomes are a subcellular fraction often used to study metabolism.
Data set [4] has as its target Transient receptor potential cation channel subfamily A member 1 (Homo sapiens, UniProt O75762). As to the kind of experiment: Agonist activity at human TRPA1 expressed in HEK cells assessed as increase in menthol-induced intracellular calcium level incubated for 2 hrs by FLIPR assay. It counts as cell-based. The procedure, abridged: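 HEK cells stably expressing hTRPA1, plated at 20,000/well 24 h ahead, loaded with calcium-6 dye plus 2.5 mM probenecid for 2 h at 37 °C. First FLIPR addition: 11-point 1:3 concentration series, read for 5 min, scaled to (−)menthol 1 mM final (100% control); pEC50 fitted. Final DMSO 0.5%; run at 37 °C.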

Data set [5] in a line: Efflux ratio of apparent permeability across basolateral to apical over apical to basolateral membrane in human Caco-2 cells incubated for 30 mins by LC-MS/MS analysis. It counts as ADME, cell-based.
Data set [6] concerns the target Transient receptor potential cation channel subfamily M member 4 (Homo sapiens, UniProt Q8TD43). As to the kind of experiment: Agonist activity at human TRPM4 expressed in CHO cells assessed as change in membrane potential by FLIPR assay.
Data set [7] concerns the target Transient receptor potential cation channel subfamily M member 8 (Homo sapiens, UniProt Q7Z2W7). As to the kind of experiment: Agonist activity at human TRPM8 expressed in HEK cells assessed as increase in menthol-induced intracellular calcium level measured after 1 hr by FLIPR assay. It counts as cell-based. Put shortly:
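HEK cells with stable hTRPM8, 20,000/well on poly-D-lysine plates 24 h ahead. Loaded with calcium-6 dye and 2.5 mM probenecid, 1 h at 37 °C then 1 h at rt. First-addition calcium rise scaled to (−)menthol 100 μM final (100% control); pEC50 derived from the concentration–response. Final DMSO 0.5%; assay at rt.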
A general note: A change in cytosolic calcium serves as a functional read-out for many receptors and channels.

Data set [8] deals with T2, Transient receptor potential cation channel subfamily M member 5 (Mus musculus, UniProt Q9JJH7).
T2 sequence (Q9JJH7 whole entry): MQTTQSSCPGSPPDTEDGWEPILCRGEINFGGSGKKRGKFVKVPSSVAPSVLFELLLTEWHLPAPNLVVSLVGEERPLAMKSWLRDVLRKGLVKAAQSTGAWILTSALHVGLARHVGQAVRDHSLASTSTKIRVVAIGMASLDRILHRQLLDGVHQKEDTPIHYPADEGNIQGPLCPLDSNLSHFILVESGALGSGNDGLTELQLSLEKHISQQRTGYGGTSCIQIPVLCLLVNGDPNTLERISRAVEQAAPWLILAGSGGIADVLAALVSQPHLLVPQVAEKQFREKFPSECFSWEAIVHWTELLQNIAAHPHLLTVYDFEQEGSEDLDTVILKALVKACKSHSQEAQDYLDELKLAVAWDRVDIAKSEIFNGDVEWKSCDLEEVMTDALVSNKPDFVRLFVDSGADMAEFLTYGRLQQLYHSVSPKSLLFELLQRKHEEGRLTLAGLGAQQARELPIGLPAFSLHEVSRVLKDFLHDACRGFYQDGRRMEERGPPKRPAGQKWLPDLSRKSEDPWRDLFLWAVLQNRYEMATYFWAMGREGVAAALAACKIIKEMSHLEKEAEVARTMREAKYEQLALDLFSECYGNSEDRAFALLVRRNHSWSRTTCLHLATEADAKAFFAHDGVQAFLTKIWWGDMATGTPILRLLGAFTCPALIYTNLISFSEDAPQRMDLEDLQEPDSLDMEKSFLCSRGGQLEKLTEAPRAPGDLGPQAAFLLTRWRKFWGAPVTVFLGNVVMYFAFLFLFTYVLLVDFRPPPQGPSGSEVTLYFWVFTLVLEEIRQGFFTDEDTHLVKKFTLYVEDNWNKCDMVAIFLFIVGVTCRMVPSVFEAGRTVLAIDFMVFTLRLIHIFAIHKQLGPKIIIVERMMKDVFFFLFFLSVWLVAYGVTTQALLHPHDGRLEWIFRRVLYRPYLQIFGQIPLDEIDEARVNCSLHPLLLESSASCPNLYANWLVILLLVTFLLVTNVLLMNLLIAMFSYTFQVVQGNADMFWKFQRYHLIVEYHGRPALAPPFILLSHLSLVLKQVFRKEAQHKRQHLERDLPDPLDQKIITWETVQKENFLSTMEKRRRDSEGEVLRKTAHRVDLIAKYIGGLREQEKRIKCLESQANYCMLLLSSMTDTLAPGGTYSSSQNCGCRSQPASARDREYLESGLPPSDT
Nature of the data set: Agonist activity at mouse TRPM5 expressed in CHO-K1 cells maintained at 80 mV final holding potential by syncroPatch assay. It counts as cell-based. Put shortly: as §1

A short description of data set [9]: Solubility of the compound in phospahte-buffered saline buffer at pH 7.4 incubated for 2 hrs by HPLC/UV analysis. It counts as physicochemical. To be noted: phosphate-buffered saline.
Data set [10] has as its target Transient receptor potential cation channel subfamily V member 1 (Homo sapiens, UniProt Q8NER1). As to the kind of experiment: Agonist activity at human TRPV1 expressed in CHO cells assessed as increase in capsaicin-induced intracellular calcium level measured after 1 hr by FLIPR assay. It counts as cell-based. Put shortly:
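CHO cells stably expressing hTRPV1, plated at 10,000/well 24 h before the assay. Loaded with calcium-6 dye plus 2.5 mM probenecid for 1 h at 37 °C and 1 h at rt. FLIPR dual-addition protocol; agonist potency derived as pEC50.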

Data set [11] in a line: Apparent permeability across apical to basolateral membrane in human Caco-2 cells incubated for 30 mins by LC-MS/MS analysis. It counts as ADME, cell-based.
Data set [12] is described as follows: Intrinsic clearance in human liver microsomes assessed per mg protein incubated up to 30 mins in presence of NADPH by LC-MS/MS analysis. It counts as ADME, Microsome. As to conditions: […].
Data set [13] addresses Transient receptor potential cation channel subfamily V member 4 (Homo sapiens, UniProt Q9HBA0). Nature of the data set: Agonist activity at human TRPV4 expressed in HEK cells assessed as increase in GSK1016790A-induced intracellular calcium level measured after 1 hr by FLIPR assay. It counts as cell-based.

Values after ≈ are worked out from the molar mass of the structure shown.

The EC50 is the concentration that produces a half-maximal response. A word on the efflux ratio: it is a quotient of directional permeabilities that is used to spot active efflux. The solubility is the dissolved amount per volume that the medium holds. A higher solubility goes with much dissolved substance. The Papp A→B is the apparent permeability from the apical to the basolateral side of a cell layer.

Transient receptor potential cation channel subfamily M member 8, sequence (Q7Z2W7 whole entry): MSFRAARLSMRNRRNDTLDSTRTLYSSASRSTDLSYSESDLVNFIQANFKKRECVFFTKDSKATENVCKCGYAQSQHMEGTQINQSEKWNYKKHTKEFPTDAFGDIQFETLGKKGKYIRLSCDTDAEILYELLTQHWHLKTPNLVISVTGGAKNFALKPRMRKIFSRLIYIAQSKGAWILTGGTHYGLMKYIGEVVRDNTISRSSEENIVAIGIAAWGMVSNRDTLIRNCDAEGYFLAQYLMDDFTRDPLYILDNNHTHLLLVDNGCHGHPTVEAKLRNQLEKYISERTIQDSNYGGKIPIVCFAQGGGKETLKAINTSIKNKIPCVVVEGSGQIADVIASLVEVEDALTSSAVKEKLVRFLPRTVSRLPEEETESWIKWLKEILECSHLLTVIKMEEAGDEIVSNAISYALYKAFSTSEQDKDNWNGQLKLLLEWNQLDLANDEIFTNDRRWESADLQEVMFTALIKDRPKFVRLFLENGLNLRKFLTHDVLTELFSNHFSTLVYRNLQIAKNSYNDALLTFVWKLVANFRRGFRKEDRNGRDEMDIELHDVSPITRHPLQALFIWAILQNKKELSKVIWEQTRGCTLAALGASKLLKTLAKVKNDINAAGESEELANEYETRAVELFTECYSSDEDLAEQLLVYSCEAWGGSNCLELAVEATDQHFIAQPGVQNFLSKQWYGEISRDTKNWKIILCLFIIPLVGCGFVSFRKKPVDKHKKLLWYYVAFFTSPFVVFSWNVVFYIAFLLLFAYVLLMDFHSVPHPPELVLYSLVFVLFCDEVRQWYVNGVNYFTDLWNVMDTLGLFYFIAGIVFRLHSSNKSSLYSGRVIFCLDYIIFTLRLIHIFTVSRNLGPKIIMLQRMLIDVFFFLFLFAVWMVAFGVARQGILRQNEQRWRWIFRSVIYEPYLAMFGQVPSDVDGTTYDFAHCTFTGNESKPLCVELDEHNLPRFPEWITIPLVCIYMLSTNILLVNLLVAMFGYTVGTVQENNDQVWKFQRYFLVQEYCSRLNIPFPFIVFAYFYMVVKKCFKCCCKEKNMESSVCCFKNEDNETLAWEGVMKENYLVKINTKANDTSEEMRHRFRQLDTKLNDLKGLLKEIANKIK
Transient receptor potential cation channel subfamily M member 4, sequence (Q8TD43 whole entry): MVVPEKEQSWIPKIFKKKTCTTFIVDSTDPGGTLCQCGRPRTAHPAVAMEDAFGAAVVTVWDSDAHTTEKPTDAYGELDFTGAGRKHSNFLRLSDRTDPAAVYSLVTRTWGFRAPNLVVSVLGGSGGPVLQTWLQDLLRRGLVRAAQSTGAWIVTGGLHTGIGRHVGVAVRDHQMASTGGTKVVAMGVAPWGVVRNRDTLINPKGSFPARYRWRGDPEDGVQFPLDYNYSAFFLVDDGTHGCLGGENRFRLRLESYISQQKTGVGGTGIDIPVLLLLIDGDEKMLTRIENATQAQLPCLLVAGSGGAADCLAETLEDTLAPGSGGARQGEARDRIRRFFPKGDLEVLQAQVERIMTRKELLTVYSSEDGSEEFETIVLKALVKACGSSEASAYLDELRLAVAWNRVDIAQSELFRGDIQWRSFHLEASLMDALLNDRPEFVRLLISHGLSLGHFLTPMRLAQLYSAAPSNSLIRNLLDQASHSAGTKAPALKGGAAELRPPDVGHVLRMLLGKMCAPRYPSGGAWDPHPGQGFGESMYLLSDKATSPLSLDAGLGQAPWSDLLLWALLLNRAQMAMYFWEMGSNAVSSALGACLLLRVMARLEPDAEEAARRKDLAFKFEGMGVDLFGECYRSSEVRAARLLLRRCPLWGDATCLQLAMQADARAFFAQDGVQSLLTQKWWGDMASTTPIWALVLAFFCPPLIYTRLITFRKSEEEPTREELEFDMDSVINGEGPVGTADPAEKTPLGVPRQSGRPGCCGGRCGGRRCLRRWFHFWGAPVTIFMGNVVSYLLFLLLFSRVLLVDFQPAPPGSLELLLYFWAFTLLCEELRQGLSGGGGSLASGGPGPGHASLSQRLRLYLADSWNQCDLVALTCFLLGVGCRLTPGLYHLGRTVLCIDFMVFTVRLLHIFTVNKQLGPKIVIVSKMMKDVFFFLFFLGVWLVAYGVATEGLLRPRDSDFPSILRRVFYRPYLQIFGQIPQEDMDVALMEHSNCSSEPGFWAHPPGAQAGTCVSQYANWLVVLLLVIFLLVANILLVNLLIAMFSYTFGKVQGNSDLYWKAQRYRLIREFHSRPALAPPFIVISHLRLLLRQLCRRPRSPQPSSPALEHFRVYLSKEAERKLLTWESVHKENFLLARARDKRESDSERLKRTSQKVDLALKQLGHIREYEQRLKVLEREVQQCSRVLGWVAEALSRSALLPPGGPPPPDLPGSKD
Transient receptor potential cation channel subfamily V member 4, sequence (Q9HBA0 whole entry): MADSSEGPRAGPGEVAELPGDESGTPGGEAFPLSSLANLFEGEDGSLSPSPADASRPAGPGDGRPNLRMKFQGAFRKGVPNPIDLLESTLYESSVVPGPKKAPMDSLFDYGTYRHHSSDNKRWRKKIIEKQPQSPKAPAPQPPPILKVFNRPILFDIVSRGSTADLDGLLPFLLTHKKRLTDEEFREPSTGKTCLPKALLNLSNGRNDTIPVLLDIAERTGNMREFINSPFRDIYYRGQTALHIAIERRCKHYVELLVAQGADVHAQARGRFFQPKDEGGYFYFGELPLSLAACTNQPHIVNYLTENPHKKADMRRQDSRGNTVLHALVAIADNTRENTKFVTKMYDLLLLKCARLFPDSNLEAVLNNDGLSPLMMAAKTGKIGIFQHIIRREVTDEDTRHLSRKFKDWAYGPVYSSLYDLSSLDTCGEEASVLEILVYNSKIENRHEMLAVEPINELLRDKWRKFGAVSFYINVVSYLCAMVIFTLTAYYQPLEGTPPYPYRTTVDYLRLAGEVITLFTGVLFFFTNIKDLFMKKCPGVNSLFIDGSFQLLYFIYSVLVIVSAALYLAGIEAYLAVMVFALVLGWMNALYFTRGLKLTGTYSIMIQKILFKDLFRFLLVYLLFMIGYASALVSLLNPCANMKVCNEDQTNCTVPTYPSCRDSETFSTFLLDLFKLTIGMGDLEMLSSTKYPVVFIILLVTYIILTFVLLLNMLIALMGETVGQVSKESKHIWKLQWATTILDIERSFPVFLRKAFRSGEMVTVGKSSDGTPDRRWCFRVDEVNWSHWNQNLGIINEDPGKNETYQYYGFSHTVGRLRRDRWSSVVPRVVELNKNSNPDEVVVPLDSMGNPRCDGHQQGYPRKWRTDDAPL
Transient receptor potential cation channel subfamily V member 1, sequence (Q8NER1 whole entry): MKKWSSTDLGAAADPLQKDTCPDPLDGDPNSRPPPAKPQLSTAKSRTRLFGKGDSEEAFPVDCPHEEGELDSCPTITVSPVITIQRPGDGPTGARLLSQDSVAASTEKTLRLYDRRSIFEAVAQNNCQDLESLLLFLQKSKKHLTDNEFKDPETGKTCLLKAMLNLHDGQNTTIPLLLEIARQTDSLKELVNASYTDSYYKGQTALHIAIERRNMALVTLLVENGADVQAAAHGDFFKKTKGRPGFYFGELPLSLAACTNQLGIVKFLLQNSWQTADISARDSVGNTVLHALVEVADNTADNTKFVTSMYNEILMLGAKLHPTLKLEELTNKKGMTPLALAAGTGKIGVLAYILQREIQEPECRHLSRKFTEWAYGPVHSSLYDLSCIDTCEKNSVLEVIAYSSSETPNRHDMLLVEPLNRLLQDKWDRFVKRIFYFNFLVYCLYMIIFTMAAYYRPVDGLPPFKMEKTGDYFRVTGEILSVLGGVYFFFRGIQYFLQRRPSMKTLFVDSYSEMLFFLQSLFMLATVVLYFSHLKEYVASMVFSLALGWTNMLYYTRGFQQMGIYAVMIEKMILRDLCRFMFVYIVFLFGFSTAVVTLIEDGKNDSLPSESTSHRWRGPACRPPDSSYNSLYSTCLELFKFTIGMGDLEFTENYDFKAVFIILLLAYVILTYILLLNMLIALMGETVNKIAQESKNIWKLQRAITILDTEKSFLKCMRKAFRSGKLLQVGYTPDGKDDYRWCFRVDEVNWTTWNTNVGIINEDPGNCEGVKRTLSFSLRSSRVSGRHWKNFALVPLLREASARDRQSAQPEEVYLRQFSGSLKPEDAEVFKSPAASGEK

As to `Cn1c(Cl)cnc1CNc1ccc(Cl)cc1F`, the EC50 in [1] is 4.68 µM; in [2], 6.03 µM.
Turning to `Cn1c(Cl)cnc1CNc1ccc2sncc2c1`, the figures for the microsomal CLint in data set [3] and in [12] were 446 µL/min/mg and 109 µL/min/mg, respectively. Also, the EC50 is 0.331 µM in data set [1]; above 15.8 µM in data set [4]; above 63.1 µM in data set [6]; above 15.8 µM in data set [7]; 0.316 µM in data set [8]; above 15.8 µM in data set [10]. The EC50 in [13] is above 15.8 µM. The efflux ratio at 0.5 h in data set [5] was determined as 1.03. In addition, the solubility at 2 h in data set [9] came to 215 µM (≈ 59.9 µg/mL). For the same compound, the Papp A→B at 0.5 h in data set [11] turned out to be 21.9 ×10⁻⁶ cm/s.
